# Laboratory results published in BindingDB's records for doi:10.1021/jm0110439 (Ghent University, 2002).
# Target: T1, Adenosine receptor A1 (Rattus norvegicus, UniProt P25099)
# T1 sequence (P25099 whole entry): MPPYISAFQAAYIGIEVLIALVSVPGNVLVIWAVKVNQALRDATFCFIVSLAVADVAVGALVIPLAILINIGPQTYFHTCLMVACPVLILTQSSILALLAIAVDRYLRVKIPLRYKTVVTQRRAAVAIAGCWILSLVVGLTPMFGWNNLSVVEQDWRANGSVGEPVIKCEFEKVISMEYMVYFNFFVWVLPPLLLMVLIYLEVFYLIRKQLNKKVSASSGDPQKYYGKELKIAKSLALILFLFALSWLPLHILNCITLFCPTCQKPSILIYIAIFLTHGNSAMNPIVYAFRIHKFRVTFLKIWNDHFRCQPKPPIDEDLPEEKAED
# Assay: GTP-induced shift at rat Adenosine A1 receptor (A1AR)
# Outline: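 GTP shift taken from these two Ki values. Done only for compounds giving >50% radioligand displacement at 10⁻⁶ M. At least three independent experiments in duplicate.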
row,SMILES,GTP shift
1,"Cc1ccc(C(=O)N[C@@H]2[C@@H](O)[C@H](n3cnc4c(NC5CCCC5)ncnc43)O[C@@H]2CO)cc1C [N-[5-(6-Cyclopentylamino-purin-9-yl)-4-hydroxy-2-hydroxymethyl-tetrahydro-furan-3-yl]-3,4-dimethyl-benzamide]",0.73
2,O=C(N[C@@H]1[C@@H](O)[C@H](n2cnc3c(NC4CCCC4)ncnc32)O[C@@H]1CO)c1ccc(F)c(Cl)c1 [3-Chloro-N-[5-(6-cyclopentylamino-purin-9-yl)-4-hydroxy-2-hydroxymethyl-tetrahydro-furan-3-yl]-4-fluoro-benzamide],0.7
3,C[C@H]1O[C@@H](n2cnc3c(NC4CCCC4)ncnc32)[C@H](O)[C@H]1NC(=O)C1(c2ccccc2)CCCC1 [1-Phenyl-cyclopentanecarboxylic acid [5-(6-cyclopentylamino-purin-9-yl)-4-hydroxy-2-methyl-tetrahydro-furan-3-yl]-amide],0.84
4,Cn1cnc2c(NC3CCCC3)ncnc21,0.94
5,"C[C@H]1O[C@@H](n2cnc3c(NC4CCCC4)ncnc32)[C@H](O)[C@H]1O [2-(6-Cyclopentylamino-purin-9-yl)-5-methyl-tetrahydro-furan-3,4-diol]",6.4
6,O=C(CCCc1cccs1)N[C@@H]1[C@@H](O)[C@H](n2cnc3c(NC4CCCC4)ncnc32)O[C@@H]1CO [N-[5-(6-Cyclopentylamino-purin-9-yl)-4-hydroxy-2-hydroxymethyl-tetrahydro-furan-3-yl]-4-thiophen-2-yl-butyramide],0.69
7,C[C@H]1O[C@@H](n2cnc3c(NC4CCCC4)ncnc32)[C@H](O)[C@H]1NC(=O)C1(c2ccccc2)CCCCC1 [1-Phenyl-cyclohexanecarboxylic acid [5-(6-cyclopentylamino-purin-9-yl)-4-hydroxy-2-methyl-tetrahydro-furan-3-yl]-amide],0.74
8,C[C@H]1O[C@@H](n2cnc3c(NC4CCCC4)ncnc32)[C@H](O)[C@H]1NC(=O)CCCc1cccs1 [N-[5-(6-Cyclopentylamino-purin-9-yl)-4-hydroxy-2-methyl-tetrahydro-furan-3-yl]-4-thiophen-2-yl-butyramide],0.7
9,C[C@H]1O[C@@H](n2cnc3c(NC4CCCC4)ncnc32)[C@H](O)[C@H]1NC(=O)C1CCCC[C@H]1C(=O)c1cccs1 (some centres undefined) [2-(Thiophene-2-carbonyl)-cyclohexanecarboxylic acid [5-(6-cyclopentylamino-purin-9-yl)-4-hydroxy-2-methyl-tetrahydro-furan-3-yl]-amide],0.72
